Legend:
[1] = tested on: Vector control cells (DKO MEF, RH7777, CHO, B103); test: Fura-2AM Ca2+ mobilization in empty vector control cells; type: cell-based; settings: read-out: vector EC50
Outline: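 Cells were loaded with Fura-2AM, and transient Ca2+ mobilization was read as fluorescence on a robotic plate reader. Receptor-expressing lines were CHO (LPA4), DKO MEF (LPA2), RH7777 (LPA1/3) and B103 (LPA5). Vector controls were the same lines transduced with empty vector. […] Values are means of three assays.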

[2] = tested on: radiation-induced apoptosis; settings: mice suffering from the acute hematopoietic radiation syndrome; cited from earlier work
apoptosis = settings: cell-based models of apoptosis; cited from earlier work
LPA2 = LPA2 (Homo sapiens, UniProt Q9HBW0); test: Fura-2AM Ca2+ mobilization, agonist mode, LPA2 DKO MEF cells; type: cell-based; settings: for LPA2 agonist activity (in words): Ca2+ mobilization, SAR discussion
LPA5 [3] = molecular target: T1, LPA5 (Homo sapiens, UniProt Q9H1C0); test: Fura-2AM Ca2+ mobilization, agonist mode, LPA5 B103 cells; type: cell-based; settings: B103, read-out: LPA5 Emax
LPA3 [4] = molecular target: T2, LPA3 (Homo sapiens, UniProt Q9UBY5); test: Fura-2AM Ca2+ mobilization, agonist mode, LPA3-expressing cells; type: cell-based; settings: read-out: LPA3 Emax
T2 sequence (Q9UBY5 1-353): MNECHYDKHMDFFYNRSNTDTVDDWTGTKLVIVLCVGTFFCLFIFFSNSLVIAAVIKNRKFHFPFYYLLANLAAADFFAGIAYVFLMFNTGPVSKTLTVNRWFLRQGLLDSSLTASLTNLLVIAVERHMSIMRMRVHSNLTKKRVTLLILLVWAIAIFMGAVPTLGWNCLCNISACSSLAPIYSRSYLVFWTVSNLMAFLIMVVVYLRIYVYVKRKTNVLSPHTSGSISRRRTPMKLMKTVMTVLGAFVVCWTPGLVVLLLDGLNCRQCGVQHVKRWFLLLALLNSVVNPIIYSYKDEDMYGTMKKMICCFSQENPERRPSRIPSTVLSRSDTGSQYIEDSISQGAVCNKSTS

LPA4 [5] = molecular target: T3, LPA4 (Mus musculus, UniProt Q8BLG2); test: Fura-2AM Ca2+ mobilization, agonist mode, LPA4 CHO cells; type: cell-based, human; settings: read-out: LPA4 Emax
LPA1 = LPA1 (Homo sapiens, UniProt Q92633); test: Ca2+ mobilization antagonist screen against LPA 18:1, LPA1; type: cell-based; settings: coapplied with LPA 18:1
LPA4 [6] = molecular target: T3, LPA4; test: Ca2+ mobilization antagonist screen against LPA 18:1, LPA4; type: cell-based, human; settings: coapplied with LPA 18:1
LPA5 [7] = molecular target: T1, LPA5; test: Ca2+ mobilization antagonist screen against LPA 18:1, LPA5; type: cell-based; settings: coapplied with LPA 18:1
LPA3 [8] = molecular target: T2, LPA3; test: Ca2+ mobilization antagonist screen against LPA 18:1, LPA3; type: cell-based

LPA2, sequence (Q9HBW0 whole entry): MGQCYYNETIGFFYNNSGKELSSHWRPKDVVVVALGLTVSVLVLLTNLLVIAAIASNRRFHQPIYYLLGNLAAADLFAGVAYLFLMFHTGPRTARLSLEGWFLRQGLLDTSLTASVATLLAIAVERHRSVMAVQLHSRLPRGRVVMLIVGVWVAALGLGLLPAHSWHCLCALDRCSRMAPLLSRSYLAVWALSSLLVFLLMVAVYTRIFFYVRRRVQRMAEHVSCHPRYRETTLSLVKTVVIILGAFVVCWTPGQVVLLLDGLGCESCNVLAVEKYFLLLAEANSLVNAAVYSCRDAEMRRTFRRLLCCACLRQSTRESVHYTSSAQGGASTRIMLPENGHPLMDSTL
T1 sequence (Q9H1C0 whole entry): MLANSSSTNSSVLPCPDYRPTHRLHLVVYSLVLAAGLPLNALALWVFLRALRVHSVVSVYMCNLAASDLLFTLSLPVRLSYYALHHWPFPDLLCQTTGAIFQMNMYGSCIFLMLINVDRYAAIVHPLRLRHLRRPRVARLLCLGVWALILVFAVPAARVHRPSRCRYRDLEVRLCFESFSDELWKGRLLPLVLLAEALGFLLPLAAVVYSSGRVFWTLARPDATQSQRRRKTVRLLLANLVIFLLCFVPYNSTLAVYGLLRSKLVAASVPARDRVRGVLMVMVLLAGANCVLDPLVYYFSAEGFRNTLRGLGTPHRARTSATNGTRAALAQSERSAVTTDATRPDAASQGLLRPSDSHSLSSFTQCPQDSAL
T3 sequence (Q8BLG2 whole entry): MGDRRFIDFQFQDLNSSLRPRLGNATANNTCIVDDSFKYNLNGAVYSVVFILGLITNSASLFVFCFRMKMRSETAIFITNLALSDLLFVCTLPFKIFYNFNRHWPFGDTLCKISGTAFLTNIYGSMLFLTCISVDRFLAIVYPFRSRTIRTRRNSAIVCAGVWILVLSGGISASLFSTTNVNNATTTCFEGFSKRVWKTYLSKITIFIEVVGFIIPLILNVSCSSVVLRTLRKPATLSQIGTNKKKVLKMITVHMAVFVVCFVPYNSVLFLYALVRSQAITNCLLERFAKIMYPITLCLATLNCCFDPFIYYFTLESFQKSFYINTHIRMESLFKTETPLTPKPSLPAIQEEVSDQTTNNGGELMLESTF
LPA1, sequence (Q92633 whole entry): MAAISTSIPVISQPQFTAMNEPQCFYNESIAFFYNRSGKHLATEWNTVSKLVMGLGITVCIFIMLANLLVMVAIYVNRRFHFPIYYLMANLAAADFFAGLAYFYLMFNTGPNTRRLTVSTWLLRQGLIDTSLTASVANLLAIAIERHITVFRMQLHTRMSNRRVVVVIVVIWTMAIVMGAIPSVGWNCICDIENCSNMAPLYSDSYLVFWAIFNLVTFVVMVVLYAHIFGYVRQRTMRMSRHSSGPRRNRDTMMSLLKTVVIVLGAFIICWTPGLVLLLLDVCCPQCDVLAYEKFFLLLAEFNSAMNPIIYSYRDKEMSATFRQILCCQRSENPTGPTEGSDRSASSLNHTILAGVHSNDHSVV

Row | Compound | LPA2 agonist activity (in words) (LPA2) | EC50 [1] | also measured
1 | O=C(O)c1cc(Br)ccc1S(=O)(=O)NCCCCN1C(=O)c2cccc3cccc(c23)C1=O [Compound 8c] | – | > 10 µM | –
2 | O=C(O)c1ccc2c(c1)S(=O)(=O)N(CCCCN1C(=O)c3cccc4cccc(c34)C1=O)C2=O [Compound 9, 2-(4-(1,3-dioxo-1H-benzo[de]isoquinolin-2(3H)-yl)butyl)-3-oxo-2,3-dihydrobenzo[d]isothiazole-6-carboxylic acid 1,1-dioxide] | – | > 10 µM | –
3 | O=C(O)c1cc(Cl)ccc1S(=O)(=O)NCCCCN1C(=O)c2cccc3cccc(c23)C1=O [Compound 11d, 5-chloro-2-(N-(4-(1,3-dioxo-1H-benzo[de]isoquinolin-2(3H)-yl)butyl)sulfamoyl)benzoic acid] | – | > 10 µM | –
4 | O=C(O)c1ccccc1SCCCN1C(=O)c2cccc3cccc(c23)C1=O [GRI-977143] | – | > 10 µM | efficacy against radiation-induced apoptosis [2]: modestly efficacious; antiapoptotic efficacy (apoptosis): showed antiapoptotic efficacy
5 | O=C(O)c1ccccc1S(=O)(=O)NCCCCCN1C(=O)c2cccc3cccc(c23)C1=O [Compound 6] | – | > 10 µM | –
6 | O=C(O)c1ccc(C(=O)O)c(S(=O)(=O)NCCCCN2C(=O)c3cccc4cccc(c34)C2=O)c1 [Compound 10, 2-(N-(4-(1,3-dioxo-1H-benzo[de]isoquinolin-2(3H)-yl)butyl)sulfamoyl)terephthalic acid] | considerably less potent than the compound 9 | > 10 µM | –
7 | O=C(O)c1cc(F)ccc1S(=O)(=O)NCCCCN1C(=O)c2cccc3cccc(c23)C1=O [Compound 11c] | – | > 10 µM | –
8 | CCCCCCCC/C=C\CCCCCCCC(=O)OC[C@@H](O)COP(=O)(O)O [LPA 18:1, 1-acyl-2-hydroxy-sn-3-glycerophosphate] | – | > 10 µM | Emax (LPA5 [3]): 100%; Emax (LPA3 [4]): 100%; Emax (LPA2; MEF, read-out: LPA2 Emax): 100%; Emax (LPA4 [5]): 100%
9 | O=C(O)c1ccccc1S(=O)(=O)NCCCCN1C(=O)c2cccc3cccc(c23)C1=O [Compound 5] | – | > 10 µM | –
10 | O=C(O)c1ccccc1S(=O)(=O)NCCCCN1C(=O)c2ccccc2C1=O [Compound 7a, 2-[4-(1,3-Dioxo-1,3-dihydroisoindol-2-yl)butylsulfamoyl]benzoic acid] | – | > 10 µM | EC50 (LPA2): > 10 µM
11 | O=C1C(=O)N(CCCCNS(=O)(=O)c2ccccc2C(=O)O)c2ccccc21 [Compound 7b, 2-(N-(4-(2,3-dioxoindolin-1-yl)butyl)sulfamoyl)benzoic acid] | – | > 10 µM | EC50 (LPA2): > 10 µM
12 | O=C(O)c1ccccc1S(=O)(=O)NCCCN1C(=O)c2cccc3cccc(c23)C1=O [Compound 4, 2-(N-(3-(1,3-dioxo-1H-benzo[de]isoquinolin-2(3H)-yl)propyl)sulfamoyl)benzoic acid] | – | > 10 µM | LPA1 inhibition (antagonist activity) (LPA1): without activating or inhibiting; EC50 (LPA2): ~2 µM; LPA4 inhibition (antagonist activity) (LPA4 [6]): without activating or inhibiting; LPA5 inhibition (antagonist activity) (LPA5 [7]): without activating or inhibiting; IC50 (LPA3 [8]): > 10 µM

The next lines start with results.

Row | LPA2 agonist activity (in words) (LPA2) | Compound | EC50 [1] | also measured
13 | more potent than compound 4 | O=C(O)c1ccc(Br)cc1S(=O)(=O)NCCCCN1C(=O)c2cccc3cccc(c23)C1=O [Compound 8b] | > 10 µM | –
14 | abolished the activity at LPA2 | O=C(O)c1cccc(S(=O)(=O)NCCCCN2C(=O)c3cccc4cccc(c34)C2=O)c1 [Compound 11a] | > 10 µM | –
15 | abolished the activity at LPA2 | O=C(O)c1ccc(S(=O)(=O)NCCCCN2C(=O)c3cccc4cccc(c34)C2=O)cc1 [Compound 11b] | > 10 µM | –
16 | very weak agonist activity | COc1ccc(C(=O)O)c(S(=O)(=O)NCCCCN2C(=O)c3cccc4cccc(c34)C2=O)c1 [Compound 8a] | > 10 µM | –

Source: paper PMC4148159 (Journal of Medicinal Chemistry, 2014)
